Here are results for eleven compounds from ChEMBL document CHEMBL4387757, “Synthesis and molecular modeling of novel non-sulfonylureas as hypoglycemic agents and selective ALR2 inhibitors” (Bioorg Med Chem, 2019).

As usually defined, the inhibition in vivo is the share of the control response that was lost under treatment. For orientation: IC50 means the concentration at which inhibition is half-maximal. Read a high IC50 as a need for much substance.

Experiment [1] has as its system Mus musculus. Nature of the experiment: Antihyperglycemic activity in alloxan-induced diabetic BALB/c mouse model assessed as blood glucose level at 10 mg/kg measured immediately by glucometry analysis. The format is functional. In outline:
(§1)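 Diabetic BALB/c mice; blood sampled before dosing (0 h) and again at 2, 4, 6 and 8 h to measure blood glucose (mg/dl). Values are means ± SEM from three trials.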

Experiment [2] relates to Mus musculus. The experiment is described as follows: Antihyperglycemic activity in alloxan-induced diabetic BALB/c mouse model assessed as blood glucose level at 10 mg/kg measured after 2 hrs by glucometry analysis. The experiment is classed as functional. In outline: as §1
The test system of experiment [3] is Mus musculus. Nature of the experiment: Antihyperglycemic activity in alloxan-induced diabetic BALB/c mouse model assessed as blood glucose level at 10 mg/kg measured after 4 hrs by glucometry analysis. The experiment is classed as functional. In outline:
as §1

The subject of experiment [4] is Mus musculus. The experiment is described as follows: Antihyperglycemic activity in alloxan-induced diabetic BALB/c mouse model assessed as blood glucose level at 10 mg/kg measured after 6 hrs by glucometry analysis. The experiment is classed as functional. In outline: as §1
Experiment [5] concerns Mus musculus. The experiment is described as follows: Antihyperglycemic activity in alloxan-induced diabetic BALB/c mouse model assessed as blood glucose level at 10 mg/kg measured after 8 hrs by glucometry analysis. The format is functional. In outline:
as §1

In experiment [6] the test system is Mus musculus. The experiment is described as follows: Antihyperglycemic activity in alloxan-induced diabetic BALB/c mouse model assessed as reduction in blood glucose level at 10 mg/kg measured after 8 hrs by glucometry analysis relative to control. The experiment is classed as functional. An outline of the steps:
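Diabetic BALB/c mice; blood glucose measured at 0 h and at 2, 4, 6 and 8 h. Percent inhibition of blood glucose was calculated at 8 h. Three trials.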

Experiment [7] has as its target T1, Aldo-keto reductase family 1 member B1 (Homo sapiens, UniProt P15121). The experiment is described as follows: Selectivity index, ratio of IC50 for ALR1 (unknown origin) to IC50 for ALR2 (unknown origin).
Experiment [8] addresses Aldo-keto reductase family 1 member A1 (Homo sapiens, UniProt P14550). The experiment is described as follows: Inhibition of ALR1 (unknown origin) using sodium d-glucoronate as substrate preincubated for 10 mins followed by substrate addition by UV-spectrophotometry analysis. In outline:
(§2)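 Enzyme activity followed by UV spectrophotometry as the decrease in NADPH absorbance at 340 nm. Valproic acid served as positive control for ALR1, sorbinil for ALR2.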

The target in experiment [9] is T1, Aldo-keto reductase family 1 member B1. Nature of the experiment: Inhibition of ALR2 (unknown origin) using sodium dl-glyceraldehyde as substrate preincubated for 10 mins followed by substrate addition by UV-spectrophotometry analysis. In outline:
as §2

Sequence of Aldo-keto reductase family 1 member A1 (P14550 2-325 limits assumed): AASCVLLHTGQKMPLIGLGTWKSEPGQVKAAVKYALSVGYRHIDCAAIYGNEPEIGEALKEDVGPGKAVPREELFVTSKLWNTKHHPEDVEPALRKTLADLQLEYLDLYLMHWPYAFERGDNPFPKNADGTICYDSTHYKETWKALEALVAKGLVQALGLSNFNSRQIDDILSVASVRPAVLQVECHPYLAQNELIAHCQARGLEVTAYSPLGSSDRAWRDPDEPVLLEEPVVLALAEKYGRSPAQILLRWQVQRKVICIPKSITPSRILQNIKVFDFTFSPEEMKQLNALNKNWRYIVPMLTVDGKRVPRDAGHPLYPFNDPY

As for `CCOc1cc(CC(=O)N[C@@H](CC(C)C)c2ccccc2N2CCCCC2)ccc1C(=O)O` [REPAGLINIDE], the Activity is 392 mg/dL in the experiment on Mus musculus [1]; 313 mg/dL in the experiment on Mus musculus [2]; 259 mg/dL with Mus musculus [3]; 160 mg/dL with Mus musculus [4]; 94 mg/dL in the experiment with Mus musculus [5]. Also, in the experiment on Mus musculus [6], the inhibition in vivo at 10 mg/kg was determined as 66.1%.

With `O=C(CN1C(=O)NC2(CCCCC2)C1=O)Nc1ccc(Br)cc1`, the Activity was 459 mg/dL with Mus musculus [1]; 386 mg/dL in the experiment with Mus musculus [2]; 276 mg/dL in the experiment with Mus musculus [3]; 182 mg/dL with Mus musculus [4]; 69 mg/dL in the experiment with Mus musculus [5]. The inhibition in vivo at 10 mg/kg in the experiment on Mus musculus [6] was determined as 85.1%. Further, the Ratio IC50 in experiment [7] is 43.4. For the same compound, the IC50 in experiment [8] was 31.2 µM; in experiment [9], 0.72 µM.

Consider `O=C(CN1C(=O)NC2(C1=O)c1ccccc1-c1ccccc12)Nc1ccc(Cl)cc1`, for which the Activity in the experiment on Mus musculus [1] came to 460 mg/dL; with Mus musculus [2], 350 mg/dL; in the experiment with Mus musculus [3] it was 234 mg/dL; in the experiment on Mus musculus [4], 189 mg/dL; in the experiment with Mus musculus [5] it was 90 mg/dL. In the experiment on Mus musculus [6], the inhibition in vivo at 10 mg/kg was 80.4%. Further, the Ratio IC50 in experiment [7] came out at 21.6. Besides, the 50% inhibitory concentration (IC50) in [8] was found to be 22.2 µM; in [9], 1.03 µM.

For `COc1ccc(NC(=O)CN2C(=O)NC3(CCCCC3)C2=O)cc1`, the Activity in the experiment on Mus musculus [1] was found to be 370 mg/dL; in the experiment with Mus musculus [2] it was 322 mg/dL; with Mus musculus [3], 299 mg/dL; with Mus musculus [4] it was 231 mg/dL; with Mus musculus [5], 163 mg/dL. Further, in the experiment with Mus musculus [6], the inhibition in vivo at 10 mg/kg turned out to be 56.1%. Moreover, the Ratio IC50 in experiment [7] stood at 9.36. The 50% inhibitory concentration (IC50) in experiment [8] turned out to be 25.8 µM; in experiment [9] it was 2.76 µM.

With `COc1ccc(NC(=O)CN2C(=O)NC3(C2=O)c2ccccc2-c2ccccc23)cc1`, the Activity amounted to 320 mg/dL in the experiment on Mus musculus [1]; 258 mg/dL in the experiment on Mus musculus [2]; 237 mg/dL in the experiment on Mus musculus [3]; 279 mg/dL in the experiment on Mus musculus [4]; 370 mg/dL in the experiment on Mus musculus [5]. In addition, the Ratio IC50 in experiment [7] was 8.45. Also, the half-inhibitory concentration (IC50) came to 24.3 µM in experiment [8] and 2.87 µM in experiment [9].

In the case of `Cc1ccc(NC(=O)CN2C(=O)NC3(C2=O)c2ccccc2-c2ccccc23)cc1`, the Activity in the experiment on Mus musculus [1] was 358 mg/dL; in the experiment on Mus musculus [2] it was 314 mg/dL; in the experiment on Mus musculus [3], 283 mg/dL; with Mus musculus [4], 211 mg/dL; in the experiment on Mus musculus [5], 167 mg/dL. In the experiment with Mus musculus [6], the inhibition in vivo at 10 mg/kg is 53.4%. The Ratio IC50 in experiment [7] is 1.76. For the same compound, the results for the half-inhibitory concentration (IC50) in experiment [8] and in [9] were 10.9 µM and 6.21 µM, respectively.

With `Cc1ccc(NC(=O)CN2C(=O)NC3(CCCCC3)C2=O)cc1`, the Activity with Mus musculus [1] is 387 mg/dL; with Mus musculus [2], 305 mg/dL; with Mus musculus [3] it was 268 mg/dL; with Mus musculus [4], 197 mg/dL; with Mus musculus [5], 115 mg/dL. Further, the inhibition in vivo at 10 mg/kg in the experiment on Mus musculus [6] was 70.3%. Moreover, the Ratio IC50 in experiment [7] was found to be 0.63. The figures for the IC50 in experiment [8] and in experiment [9] were 6.43 µM and 10.2 µM, respectively.

In the case of `O=C(CN1C(=O)NC2(C1=O)c1ccccc1-c1ccccc12)Nc1ccc(Cl)cc1Cl`, the Activity turned out to be 398 mg/dL in the experiment with Mus musculus [1]; 290 mg/dL with Mus musculus [2]; 223 mg/dL with Mus musculus [3]; 168 mg/dL in the experiment with Mus musculus [4]; 63 mg/dL in the experiment on Mus musculus [5]. Further, in the experiment on Mus musculus [6], the inhibition in vivo at 10 mg/kg is 84.3%. In addition, the Ratio IC50 in [7] was determined as 96. Further, the concentration for half-maximal inhibition (IC50) in experiment [8] came out at 35.5 µM; in experiment [9] it was 0.37 µM.

For the compound `O=C(CN1C(=O)NC2(CCCCC2)C1=O)Nc1ccc(Cl)cc1`, the Activity with Mus musculus [1] worked out at 406 mg/dL; in the experiment with Mus musculus [2], 347 mg/dL; in the experiment on Mus musculus [3] it was 242 mg/dL; with Mus musculus [4] it was 170 mg/dL; in the experiment on Mus musculus [5], 85 mg/dL. Moreover, the inhibition in vivo at 10 mg/kg in the experiment on Mus musculus [6] was 79.2%. Besides, the Ratio IC50 in [7] turned out to be 18.3. For the same compound, the half-inhibitory concentration (IC50) stood at 20.7 µM in experiment [8] and 1.13 µM in [9].

With `O=C(CN1C(=O)NC2(C1=O)c1ccccc1-c1ccccc12)Nc1ccc(Br)cc1`, the Activity worked out at 452 mg/dL in the experiment with Mus musculus [1]; 331 mg/dL in the experiment with Mus musculus [2]; 218 mg/dL in the experiment with Mus musculus [3]; 173 mg/dL in the experiment on Mus musculus [4]; 85 mg/dL in the experiment with Mus musculus [5]. In the experiment on Mus musculus [6], the inhibition in vivo at 10 mg/kg was determined as 81.1%. In addition, the Ratio IC50 in experiment [7] was 32.6. Besides, the half-maximal inhibitory concentration (IC50) in [8] was found to be 30.3 µM; in experiment [9], 0.93 µM.

Take `O=C(CN1C(=O)NC2(CCCCC2)C1=O)Nc1ccc(Cl)cc1Cl`: the Activity with Mus musculus [1] stood at 384 mg/dL; in the experiment on Mus musculus [2] it was 319 mg/dL; in the experiment on Mus musculus [3] it was 269 mg/dL; in the experiment with Mus musculus [4], 217 mg/dL; in the experiment with Mus musculus [5], 121 mg/dL. Also, the inhibition in vivo at 10 mg/kg with Mus musculus [6] stood at 68.5%. The Ratio IC50 in experiment [7] is 16.9. Moreover, the values for the IC50 in experiment [8] and in [9] were 32.9 µM and 1.95 µM, respectively.
